Source: the RNAGym collection of RNA variant scans (doi:10.1126/science.aae0568)
Variants at the floor of the assay were thinned out.

B1: tRNA (parent)
chain: GUUCCGUUGGCGUAAUGGUAACGCGUCUCCCUCCUAAGGAGAAGACUGCGGGUUCGAGUCCCGUACGGAACG

Variants of: B1
Test: yeast fitness relative to wild type (ratio to wild type); higher = fitter; tRNA-Arg(CCU), competitive growth, 37 C, YPD
Procedure, shortened: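 Genotype frequency changes were the basis for Darwinian fitness relative to wild type. The frequencies came from 100-nucleotide paired-end sequencing of gene amplicons from the start population and each end population of pooled yeast strains with tRNA-Arg(CCU) gene variants at the native locus. Competition ran in YPD at 37°C for 24 hours in six replicates, genotypes needed ≥ 100 starting reads, and estimates < 0.5 were set to 0.5.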

Variant	yeast fitness
U26A G48A C49G	0.552
G23C C60G G68C	≤ 0.5
U13C C27A	0.963
U8A C29A U47C	≤ 0.5
U3G G9C C33G G63A	0.606
C4A G9C C11G A45C A57G	0.526
G9A C31U C60U C62U	≤ 0.5
C46G A57C A69C	≤ 0.5
G25A C29U A69C	0.807
C4G A21U C49U G56C	≤ 0.5
A21G C31U U35C A40G A65U	≤ 0.5
G6A A14G C33A	≤ 0.5
U3G G12C A42U G67C	≤ 0.5
U16A C29G G41C A45U	≤ 0.5
U3A A21U A65U	≤ 0.5
G6C A37U A43U	0.525
U3C U59A	0.846
C5G C24G G41C	≤ 0.5
C11A A15G A20G C24U A37C G50A G67C	≤ 0.5
G18A C22G	0.856
C5U A45U G56A	0.715

Variant	yeast fitness
U8C A40C	1.02
C11U G25C	0.982
C4G G9C G41A C55U U59A A70U	0.545
U8A G39C A43G	0.605
U8G A14G C33U	≤ 0.5
U3A A21G C66U A70C	0.794
C4G C11U A14G C55G G68C	≤ 0.5
U2G G41C	0.818
U8G G38A	0.57
C5G A40C U53G C60A	≤ 0.5
G23U A42C	0.74
A40G U53C	0.827
C5U U26A C55G	≤ 0.5
C11U G44A C60G U64C	≤ 0.5
A20C G48C G67A	0.638
A21U C27G A45C	≤ 0.5
C30U U59C	0.824
C30U G41C A69U	≤ 0.5
U3C A45U G50A	0.849
A21C C27A C33U A69C	0.625
C11A G51A A65U	≤ 0.5

Variant	yeast fitness
G39C U53A C62A G68C	≤ 0.5
A14U C24G G58A	0.561
C5G G25A C46U A69U	0.576
C4U C11G G18C U47A A69U	0.699
U7G C29G C30U C46U	0.534
C11G A40G C60U U64C	≤ 0.5
G58A G63A A65C	0.584
A42U A70U	0.919
G25C C31U G68U	0.587
G17C U19C G68U	0.569
A42U U47A	0.789
G17A G52C	0.65
U2G A70C	0.836
U28A G41A	0.697
C4A A14C G38A U59G	≤ 0.5
A15U U16C A65G	≤ 0.5
C22A G41A G50A	≤ 0.5
G12U A15G	0.814
U3C C27G G48C	0.522
U28C C31U G51A G63C	≤ 0.5
U2A G41C	0.757

Variant	yeast fitness
A15U A21C C49A	≤ 0.5
G48C A65U	0.75
U3C G23C C27G C61G	0.539
C11G A15G C22A A37U A65C C66G	≤ 0.5
A37G G39A A69U	0.589
C30U A42U	0.879
U7C C31G U32C G48C G50A A65U	≤ 0.5
A36U C55U A65C	≤ 0.5
U7A C30U C46U C49U	≤ 0.5
G9C U26C C34G A37G	0.591
G9A C33U G56A G67A	≤ 0.5
G9A C30A A45C C49A	0.651
G25C U47C G63A A65C	≤ 0.5
U2G U3G C29G C30G C46G	≤ 0.5
C4U C24A C30G	0.554
A15U C46G A70U	0.56
A20G U35C A36G	0.727
U2A A20U C34A C61U A65U	≤ 0.5
U13C C31U A43G C60G	≤ 0.5
U47C G50A	0.99
